According to PMC6054836 (Molecular Vision, 2018):
Like-named read-outs stand apart in the source and are kept apart here.

How the values were obtained:
PKCβ1 = PKCβ1 (Homo sapiens, UniProt P05771); assay: In vitro PKC inhibition assay; format: biochemical; conditions: read-out: IC50 PKCβ1; purified human recombinant PKCβ1, 30 min, room temperature
In short: (§1)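 Purified human recombinant PKC isoforms incubated at room temperature with ATP and isoform-specific substrates (25 to 400 nM) plus increasing concentrations of test compound (C8–C18 alkyl benzyl quaternary ammonium class). TR-FRET detection (LANCE or HTRF). Percent inhibition of control activity; IC50 and Hill coefficient from nonlinear Hill-equation fits of mean replicate values.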

PKCα = PKCα (Homo sapiens, UniProt P17252); assay: In vitro PKC inhibition assay; format: biochemical; conditions: read-out: IC50 PKCα; purified human recombinant PKCα, 15 min, room temperature
In short: as §1

PKCβ2 = PKCβ2 (Homo sapiens, UniProt P05771); assay: In vitro PKC inhibition assay; format: biochemical; conditions: read-out: IC50 PKCβ2; purified human recombinant PKCβ2, 15 min, room temperature
In short: as §1

PKCδ = PKCδ (Homo sapiens, UniProt Q05655); assay: In vitro PKC inhibition assay; format: biochemical; conditions: read-out: IC50 PKCδ; purified human recombinant PKCδ, 30 min, room temperature
In short: as §1

PBMCs (LPS) = assay: Marker secretion inhibition in LPS-stimulated PBMCs; format: cell-based; conditions: Homo sapiens, PBMC
In short: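 PBMCs were Ficoll-isolated from one donor's blood and cultured in RPMI 1640 with 10% heat-inactivated FBS, 2 mM glutamine and pen/strep at 37 °C, 5% CO2. Test compound was given in a 30-min preincubation, then in fresh medium with LPS for 24 h. IL-6, IL-8 and IL-12 in supernatant were measured by flow-cytometric bead array. Results are % inhibition versus stimulated cells, mean ± SEM of triplicates.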

Chain of PKCδ (Q05655 whole entry): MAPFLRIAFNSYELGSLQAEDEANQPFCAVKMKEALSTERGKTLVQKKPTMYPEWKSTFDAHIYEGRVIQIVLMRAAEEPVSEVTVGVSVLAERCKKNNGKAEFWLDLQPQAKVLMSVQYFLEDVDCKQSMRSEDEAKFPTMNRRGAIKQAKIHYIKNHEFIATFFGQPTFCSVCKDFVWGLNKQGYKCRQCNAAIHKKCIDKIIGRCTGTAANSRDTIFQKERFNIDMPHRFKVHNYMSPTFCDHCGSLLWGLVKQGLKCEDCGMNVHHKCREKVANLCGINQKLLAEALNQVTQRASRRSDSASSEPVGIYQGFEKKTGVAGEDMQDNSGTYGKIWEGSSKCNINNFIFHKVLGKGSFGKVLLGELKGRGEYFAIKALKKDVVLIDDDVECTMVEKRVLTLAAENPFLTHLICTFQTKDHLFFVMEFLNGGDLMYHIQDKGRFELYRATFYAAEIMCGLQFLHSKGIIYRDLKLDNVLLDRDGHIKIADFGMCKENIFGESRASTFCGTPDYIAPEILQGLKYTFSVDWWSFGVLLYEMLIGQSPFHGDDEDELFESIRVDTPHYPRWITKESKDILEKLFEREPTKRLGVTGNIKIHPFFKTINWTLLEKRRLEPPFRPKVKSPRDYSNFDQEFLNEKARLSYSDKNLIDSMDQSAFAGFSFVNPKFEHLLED
Chain of PKCβ1 (P05771 whole entry, canonical isoform): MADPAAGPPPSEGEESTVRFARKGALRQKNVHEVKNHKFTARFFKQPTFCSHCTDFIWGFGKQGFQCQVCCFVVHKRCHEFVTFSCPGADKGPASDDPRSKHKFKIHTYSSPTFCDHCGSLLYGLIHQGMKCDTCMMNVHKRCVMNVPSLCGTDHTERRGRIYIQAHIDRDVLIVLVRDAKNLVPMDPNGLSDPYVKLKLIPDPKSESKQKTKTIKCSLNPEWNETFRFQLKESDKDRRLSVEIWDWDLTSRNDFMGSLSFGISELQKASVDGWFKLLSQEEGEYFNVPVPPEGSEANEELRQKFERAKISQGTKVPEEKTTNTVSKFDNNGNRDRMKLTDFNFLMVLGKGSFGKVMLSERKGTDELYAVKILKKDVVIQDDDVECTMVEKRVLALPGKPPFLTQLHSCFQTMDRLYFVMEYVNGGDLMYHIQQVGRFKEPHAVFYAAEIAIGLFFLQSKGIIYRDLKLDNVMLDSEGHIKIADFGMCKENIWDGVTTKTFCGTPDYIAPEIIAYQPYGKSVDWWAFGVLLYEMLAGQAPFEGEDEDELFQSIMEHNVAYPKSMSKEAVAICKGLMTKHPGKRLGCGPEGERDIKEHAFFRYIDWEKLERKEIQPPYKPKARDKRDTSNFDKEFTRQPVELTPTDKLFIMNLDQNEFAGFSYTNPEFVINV
Chain of PKCβ2 (P05771 1-673 isoform P05771-2): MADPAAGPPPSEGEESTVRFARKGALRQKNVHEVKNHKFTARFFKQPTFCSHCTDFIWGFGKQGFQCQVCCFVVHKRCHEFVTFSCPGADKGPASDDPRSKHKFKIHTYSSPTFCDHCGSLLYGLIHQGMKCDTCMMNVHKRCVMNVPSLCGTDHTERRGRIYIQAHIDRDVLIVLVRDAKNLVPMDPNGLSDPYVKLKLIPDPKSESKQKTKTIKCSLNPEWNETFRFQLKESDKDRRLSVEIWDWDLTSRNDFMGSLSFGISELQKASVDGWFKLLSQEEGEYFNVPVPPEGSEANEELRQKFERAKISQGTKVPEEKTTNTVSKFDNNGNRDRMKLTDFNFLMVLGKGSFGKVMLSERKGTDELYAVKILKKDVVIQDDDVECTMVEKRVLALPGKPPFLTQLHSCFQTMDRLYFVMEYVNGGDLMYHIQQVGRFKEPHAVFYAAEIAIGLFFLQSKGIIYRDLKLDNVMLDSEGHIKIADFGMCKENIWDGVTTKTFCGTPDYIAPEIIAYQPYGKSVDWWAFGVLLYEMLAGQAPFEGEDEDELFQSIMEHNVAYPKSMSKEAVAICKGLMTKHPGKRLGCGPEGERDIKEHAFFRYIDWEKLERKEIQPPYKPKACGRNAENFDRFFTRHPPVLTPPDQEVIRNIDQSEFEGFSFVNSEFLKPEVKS

Compound | IC50 (PKCβ1) [µM] | IC50 (PKCα) [µM] | IC50 (PKCβ2) [µM] | IC50 (PKCδ) [µM] | inhibition at 0.1 µM (PBMCs (LPS); read-out: % of marker secretion inhibition, IL6) [%] | inhibition at 0.1 µM (PBMCs (LPS); read-out: % of marker secretion inhibition, IL8) [%] | inhibition at 0.1 µM (PBMCs (LPS); read-out: % of marker secretion inhibition, IL12) [%] | inhibition at 0.1 µM (PBMCs (LPS); read-out: % of marker secretion inhibition, TNFα) [%]
CCCCCCCC[N+](C)(C)Cc1ccccc1 [C8] | > 101 | > 141 | > 101 |  |  |  |  | 
CCCCCCCCCC[N+](C)(C)Cc1ccccc1 [C10] | > 101 | > 128 | > 101 | > 128 |  |  |  | 
CCCCCCCCCCCC[N+](C)(C)Cc1ccccc1 [C12] | 58.8 | 22.6 | 58.8 | > 118 |  |  |  | 
CCCCCCCCCCCCCC[N+](C)(C)Cc1ccccc1 [C14] | 10.1 | 5.4 | 14.1 | > 109 |  |  |  | 
CCCCCCCCCCCCCCCC[N+](C)(C)Cc1ccccc1 [C16 (CKC), cetalkonium chloride] | > 101 |  | > 101 |  |  |  |  | 
CCCCCCCCCCCCCCCCCC[N+](C)(C)Cc1ccccc1 [C18] | 74.6 | 11.7 | 39.3 |  |  |  |  | 
C[C@@H]1C[C@H]2[C@@H]3CCC4=CC(=O)C=C[C@]4(C)[C@@]3(F)[C@@H](O)C[C@]2(C)[C@@]1(O)C(=O)CO [DXM, dexamethasone] |  |  |  |  | 72 ± 1 | 68 ± 2 | 97 ± 1 | 85 ± 1
